Assay results as given in ChEMBL document CHEMBL1268887, “2-Hexadecynoic acid inhibits plasmodial FAS-II enzymes and arrests erythrocytic and liver stage Plasmodium infections” (Bioorg Med Chem, 2010).
Converted amounts (≈) assume the structure as drawn.

Assays:
Plasmodium falciparum [1] = test: Selectivity ratio of IC50 for Plasmodium falciparum FabG to IC50 for Plasmodium falciparum FabI
[2] = target: T1, 3-oxoacyl-acyl-carrier protein reductase (Plasmodium falciparum, UniProt Q965D6); test: Inhibition of Plasmodium falciparum FabG by spectrophotometric analysis
T1 sequence (Q965D6 whole entry): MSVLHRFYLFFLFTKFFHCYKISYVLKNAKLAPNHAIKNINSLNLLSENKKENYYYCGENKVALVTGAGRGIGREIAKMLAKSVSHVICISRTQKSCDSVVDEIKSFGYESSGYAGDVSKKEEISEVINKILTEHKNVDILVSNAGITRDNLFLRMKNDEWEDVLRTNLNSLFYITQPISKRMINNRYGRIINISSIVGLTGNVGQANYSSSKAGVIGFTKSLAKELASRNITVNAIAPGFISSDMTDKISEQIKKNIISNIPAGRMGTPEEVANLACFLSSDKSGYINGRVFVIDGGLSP
Method in brief: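 Recombinant PfFabG assayed in 20 mM HEPES pH 7.4, 150 mM NaCl, with NADPH cofactor and acetoacetyl-CoA substrate; DMSO at most 1% final. IC50 came from plotted dose-response curves.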

Plasmodium falciparum [3] = test: Selectivity ratio of IC50 for Plasmodium falciparum FabG to IC50 for Plasmodium falciparum FabZ
Plasmodium yoelii [4] = test: Antimalarial activity against liver stages of Plasmodium yoelii expressing GFP infected in human HepG2:CD81 cells after 43 hrs by flow cytometry; type: functional, organism-based
Method in brief: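 HepG2:CD81 cells seeded on attachment matrix in DMEM/F12 with FBS, infected next day with 50,000 PyGFP sporozoites dissected from mosquitoes 14 days post blood meal. Compound added 2 h later from 10 mM DMSO stocks, tested at 10 to 100 μM, medium changed at 24 h, grown a further 43 h at 37 °C. GFP-positive cells counted by flow cytometry with 7-AAD; atovaquone as positive control.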

Trypanosoma cruzi = test: Trypanocidal activity against intracellular amastigotes of Trypanosoma cruzi Tulahuen C2C4 expressing LacZ gene infected in rat L6 cells after 96 hrs; type: functional, organism-based; conditions: Tulahuen C2C4, L6, 96 h
Fatty acid synthase = target: T2, Fatty acid synthase (Plasmodium falciparum, UniProt Q965D7); test: Inhibition of Plasmodium falciparum FabZ by spectrophotometric analysis
T2 sequence (Q965D7 whole entry): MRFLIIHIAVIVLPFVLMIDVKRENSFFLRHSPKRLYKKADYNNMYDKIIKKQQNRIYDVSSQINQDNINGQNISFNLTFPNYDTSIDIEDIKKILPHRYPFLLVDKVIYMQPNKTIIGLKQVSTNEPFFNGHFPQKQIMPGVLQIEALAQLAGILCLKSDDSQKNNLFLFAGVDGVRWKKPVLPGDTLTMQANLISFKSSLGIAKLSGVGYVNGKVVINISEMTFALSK
Method in brief: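 Recombinant PfFabZ (0.5 μg) with 25 μM crotonoyl-CoA in 20 mM HEPES pH 7.4, 150 mM NaCl; DMSO at most 1% final. Read at 263 nm for 2 min, with epigallocatechin gallate as reference. IC50 came from plotted dose-response curves.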

L6 = test: Cytotoxicity against rat L6 cells after 72 hrs by microplate fluorometric analysis; type: cell-based; conditions: L6, 72 h
[5] = target: T3, Enoyl-acyl-carrier protein reductase (Plasmodium falciparum, UniProt Q965D5); test: Inhibition of Plasmodium falciparum FabI by spectrophotometric analysis
T3 sequence (Q965D5 whole entry): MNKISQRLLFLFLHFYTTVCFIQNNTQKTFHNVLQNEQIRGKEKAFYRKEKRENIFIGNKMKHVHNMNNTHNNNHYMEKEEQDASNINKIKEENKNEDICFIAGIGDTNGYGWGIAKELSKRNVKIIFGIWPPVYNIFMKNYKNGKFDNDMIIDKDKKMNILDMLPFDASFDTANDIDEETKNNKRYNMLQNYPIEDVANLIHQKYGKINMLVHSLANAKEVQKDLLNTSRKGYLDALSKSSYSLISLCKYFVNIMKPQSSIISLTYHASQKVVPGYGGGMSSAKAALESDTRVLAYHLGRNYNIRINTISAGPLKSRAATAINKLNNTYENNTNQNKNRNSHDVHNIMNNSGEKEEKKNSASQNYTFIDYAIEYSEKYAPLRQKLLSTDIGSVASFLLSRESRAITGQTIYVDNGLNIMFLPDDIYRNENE

Leishmania donovani = test: Leishmanicidal activity against axenic amastigotes of Leishmania donovani MHOM/ET/67/L82 after 72 hrs; type: functional, organism-based; conditions: MHOM/ET/67/L82, 72 h
Plasmodium yoelii [6] = test: Antimalarial activity against liver stages of Plasmodium yoelii expressing GFP infected in human HepG2:CD81 cells after 43 hrs by immunofluorescence analysis; type: functional, organism-based
Method in brief: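 P. yoelii sporozoite-infected subconfluent HepG2:CD81 cells were kept at 37 °C in 5% CO2 and exposed to compound at up to 25 μg/ml in complete medium. After 43 h they were formalin-fixed and stained with anti-Plasmodium HSP70 mouse mAb plus rabbit anti-UIS4 or anti-FabI. About 20–25 parasites per treatment were sized at 20X against DMSO controls. The normalized reduction was used for IC50 estimation.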

[7] = test system: Trypanosoma brucei rhodesiense; test: Trypanocidal activity against bloodstream form of Trypanosoma brucei rhodesiense STIB 900 after 72 hrs; type: functional, organism-based; conditions: STIB 900, 72 h
Plasmodium falciparum [8] = test: Antimalarial activity against erythrocytic stages of chloroquine and pyrimethamine-resistant Plasmodium falciparum K1 assessed as [3H]hypoxanthine incorporation after 48 hrs by liquid scintillation counting; type: functional, organism-based
Method in brief: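 K1 parasites in RPMI 1640 with 5% Albumax, no hypoxanthine, given serial dilutions; 48 h at 37 °C under reduced oxygen, then 0.5 μCi [3H]-hypoxanthine added for a further 24 h. Harvested on glass-fibre filters and counted. Counts per well expressed as percentage of untreated controls; IC50 read from plotted dose-response curves. Chloroquine as standard.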

SMILES | Ratio IC50 (Plasmodium falciparum [1]) | IC50 [2] | Ratio IC50 (Plasmodium falciparum [3]) | IC50 (Plasmodium yoelii [4]) | IC50 (Trypanosoma cruzi) | IC50 (Fatty acid synthase) | IC50 (L6) | IC50 [5] | IC50 (Leishmania donovani) | IC50 (Plasmodium yoelii [6]) | IC50 [7] | IC50 (Plasmodium falciparum [8])
CCCCCCC#CCCCCCCCC(=O)O | 10 | > 396 µM | 50 | > 25 µg/mL | > 30 µg/mL | 49.5 µM | 80.8 µg/mL (≈ 320 µM) | 11.1 µM | 4.1 µg/mL (≈ 16.2 µM) | > 25 µg/mL | 3.7 µg/mL (≈ 14.7 µM) | 
CCCCCCCCCCCCCCCCOP(=O)([O-])OCC[N+](C)(C)C [MILTEFOSINE] |  |  |  |  |  |  |  |  | 0.26 µg/mL (≈ 0.638 µM) |  |  | 
O=C1C(O)=C([C@H]2CC[C@H](c3ccc(Cl)cc3)CC2)C(=O)c2ccccc21 [ATOVAQUONE] |  |  |  | 0.0025 µg/mL (≈ 0.00681 µM) |  |  |  |  |  | 0.00037 µg/mL (≈ 0.00101 µM) |  | 
CCCCCCCCCCCCCCCC(=O)O [PALMITIC ACID] |  | > 390 µM |  | > 25 µg/mL | > 30 µg/mL | > 390 µM | 52.7 µg/mL (≈ 206 µM) | > 390 µM | 14.5 µg/mL (≈ 56.5 µM) | > 25 µg/mL | 30.4 µg/mL (≈ 119 µM) | 3.8 µg/mL (≈ 14.8 µM)
CCCCCCCCCC#CCCCCC(=O)O | 10 | > 396 µM | 50 | > 25 µg/mL | > 30 µg/mL | 47.5 µM | 30.3 µg/mL (≈ 120 µM) | 14.3 µM | 9.8 µg/mL (≈ 38.8 µM) | > 25 µg/mL | 31.7 µg/mL (≈ 126 µM) | 22.5 µg/mL (≈ 89.1 µM)
O=C(O[C@@H]1Cc2c(O)cc(O)cc2O[C@@H]1c1cc(O)c(O)c(O)c1)c1cc(O)c(O)c(O)c1 [EPIGALOCATECHIN GALLATE] |  |  |  |  |  | 0.0654 µM |  |  |  |  |  | 
CCCCCCCCCCC#CCCCC(=O)O | 10 | > 396 µM | 50 | > 25 µg/mL | > 30 µg/mL | 55.5 µM | > 90 µg/mL | 12.3 µM | 13.4 µg/mL (≈ 53.1 µM) | > 25 µg/mL | 25.5 µg/mL (≈ 101 µM) | 6.6 µg/mL (≈ 26.1 µM)
COc1cc([C@@H]2c3cc4c(cc3[C@H](O)[C@H]3COC(=O)[C@H]23)OCO4)cc(OC)c1OC [PODOFILOX] |  |  |  |  |  |  | 0.004 µg/mL (≈ 0.00965 µM) |  |  |  |  | 
O=C(Cn1ccnc1[N+](=O)[O-])NCc1ccccc1 [BENZNIDAZOLE] |  |  |  |  | 0.489 µg/mL (≈ 1.88 µM) |  |  |  |  |  |  | 
